# Assay outcomes (PubChem)
# An excerpt weighted towards active compounds, which were near 3.8% of everything screened.
# SDO1 yeast rescue: growth rescue of sdo1-depleted yeast, primary screen, S. cerevisiae, bone marrow failure model; z-score at 10 µM; actives 0.21% (n = 140,000); AID 817, 2007; S. cerevisiae sdo1-depleted JHY4D growth rescue, OD600 30 h; hits give high values; pdr5 snq2 efflux-pump mutant strain;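 active = z-score above 3 at both the 24 hr and the 30 hr optical density reads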;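 note: z-score against mean and SD of all compound wells on the same plate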
# BB579 growth dn: growth inhibitors of yeast BB579 in restrictive medium, primary screen, yeast lifespan-shortening project, S. cerevisiae; actives 0.51% (n = 140,000); AID 804, 2007; inhibition, % at 10 µM; OD615, 48 h;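 active = inhibition above a set limit, 3 SD over the mean compound inhibition, cut at about 44% in these data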
#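 System: Saccharomyces cerevisiae DeaD strain BB579, replicative lifespan model yeast. Buffer or medium: restrictive glucose-based CSMM-D medium. Doses: one dose, 10 µM compound with 0.25% DMSO. Timing: 4 h preincubation and 48 h exposure at 30 °C. Detection: turbidity as optical density at 615 nm. Benchmarks: amphotericin B 10 µg/mL, positive.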
# Yeast lifespan up: compounds extending yeast replicative lifespan, primary screen, S. cerevisiae, OD615; inhibition of the nicotinamide effect, % at 10 µM; actives 0.68% (n = 130,000); S. cerevisiae growth with nicotinamide; deaD strain in restrictive glucose medium;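 active = inhibition above a set limit, placed 3 SD over the median of all compounds, cut at about 26% in these data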;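 note: 0% = nicotinamide-treated wells and 100% = cells grown without nicotinamide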
#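 Test system – modified budding yeast, DeaD strain · Compound – single dose 10 µM compound, 0.25% DMSO · Times – culture preincubation 4 h, compound exposure 48 h, both 30 °C · Detection – optical density (absorbance) at 615 nm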
# Measles CPE: compounds protecting cells from measles virus cytopathic effect, primary screen, measles RdRp inhibitor project, single point, MLSMR library, absorbance; protection (pct of control), % at 4 µM; actives 1.5% (n = 140,000); Measles virus-infected cells, CPE protection; in the data active = protection mostly above about 24%, no sharp cut-off; inactive = mostly below about 26%
# RAM network inh: inhibitors of the yeast RAM network, primary screen, dse1pr::URA3 reporter, 5-FOA selection; inhibition, % at 50 µM; S. cerevisiae dse1pr::URA3 reporter, 5-FOA growth OD615, 2 d; analog-sensitive cbk1-as2 kinase mutant strain; actives 1.8% (n = 190,000);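 active = inhibition above a set limit, 3 SD over mean compound inhibition, cut at about 8.4% in these data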;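 note: 0% = DMSO-only wells with no growth and 100% = 10 µM 1-NA-PP1 full growth; inhibition rescues growth on 5-FOA so higher OD means more RAM inhibition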
# RAM 5-FOA: 5-FOA growth of efflux-deficient control yeast, dose response, counter-screen for RAM network inhibitor project, S. cerevisiae, OD615 | shares compounds with RAM network inh | S. cerevisiae efflux-deficient reporter strain, 5-FOA growth OD615, 2 days | max inhibition, % | 1,200 tested, under 10 active | AID 1305, 2008; call rule not given here;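 note: plate controls were vehicle for no effect and reference inhibitor for full effect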
# An asterisk follows results filed as active; x = no result shown.
SMILES,SDO1 yeast rescue,BB579 growth dn,Yeast lifespan up,Measles CPE,RAM network inh,RAM 5-FOA
O=C(/C=C/c1ccc2c(c1)OCO2)NCCSCc1ccc(Cl)cc1Cl,-0.84,-27,-9,3,12*,3
CCOc1c2ccc(C(=O)NCc3ccc(C(F)(F)F)cc3C(F)(F)F)cc2nn1C,-0.73,-6,-10,1,2,x
COC(=O)c1ccc(-c2ncc(-c3cccc4ccccc34)o2)cc1,-0.54,-13,x,6,13*,2
CCC(=O)Nc1nc(-c2ccc3c(c2)CC(C)N3S(C)(=O)=O)cs1 (stereo not given),x,x,x,x,1,x
COc1ccc(C(=O)Nc2cc(OCc3ccccc3)c(Cl)cc2Cl)cc1,-0.25,-25,-1,11,15*,2
COc1ccccc1NC(=O)c1cc(Br)ccc1Cl,x,x,x,x,0,x
COC(=O)Cc1ccc(N(Cc2ccccc2F)S(=O)(=O)c2ccc(Cl)cc2)cc1,-0.88,-76,14,28,15*,1
CCOC(=O)c1c(-c2cccc([N+](=O)[O-])c2)csc1NC(=O)CCCOc1ccccc1,0.14,-10,13,19,14*,3
N#C/C(=C\Nc1ccccc1SC(F)(F)F)c1nc(-c2ccc(F)cc2)cs1,-0.79,-17,5,32,5,x
Cc1cc(C)c(OC2(c3ccccc3)OC(=O)c3ccccc32)c(C)c1 (stereo not given),-1.2,-40,-3,4,12*,3
CCOC(=O)CSc1nc2ccccc2c(=O)n1CC1CCCC1,-1.4,-8,x,6,18*,1
COc1cccc(NC(=O)C2CC(=O)N(C)C(=Nc3cccc(F)c3)S2)c1 (stereo not given),2.2,-6,-17,15,19*,1
O=C(CNc1ccc2ccccc2c1)N/N=C/c1ccc(C(=O)O)cc1,x,x,x,x,5,x
CCOc1ccc(OCC)c(S(=O)(=O)NC2CC(C)(C)NC(C)(C)C2)c1,x,x,x,x,3,x
COc1ccc(C(=O)O/N=C/c2c(C(F)(F)F)nn(C)c2SCc2ccccc2Cl)cc1,1.2,-63,6,19,12*,4
CCCN(CCC)C(=O)c1ccc2c(=O)n(Cc3ccco3)c(=S)[nH]c2c1,x,x,x,x,25*,1
COc1cc(NS(=O)(=O)c2ccc(NC(=S)NC(=O)/C=C/c3ccco3)cc2)ncn1,x,x,x,x,13*,4
Cc1nc2cc(C(F)(F)F)ccc2n1C,x,x,x,x,1,x
Cc1ccc(N=C(NOCc2ccc(Cl)cc2Cl)c2nonc2N)c(C)c1,0.88,-52,-8,8,13*,6
Cc1cc2nc(C)c(Cc3ccccc3)c(=O)n2[nH]1,1.2,-32,-6,26,0,x
Cc1cc(C)cc(OC(=O)N2CCOCC2)c1,0.21,-3,-6,24,0,x
CC(C)c1ccccc1NC(=S)NCCCn1ccnc1,x,x,x,x,0,x
O=S(=O)(Nc1nc2ccccc2nc1Nc1ccc2c(c1)OCCO2)c1cccs1,-1.3,-69,-7,5,12*,1
Cc1noc(NS(=O)(=O)c2ccc(N/C=C\C(=O)c3ccc(Br)cc3)cc2)c1C,x,x,x,x,12*,3
Cc1ccc(-n2nc(C)c3cc(C(=O)O)sc32)cc1,0.59,18,-14,13,-1,x
SMILES,SDO1 yeast rescue,BB579 growth dn,Yeast lifespan up,Measles CPE,RAM network inh,RAM 5-FOA
COc1ccccc1-c1nnc(SCC(=O)Nc2c(Cl)cccc2Cl)o1,-1.6,-19,-11,16,0,x
CCOC(=O)c1ccc(CC2S/C(=C(\C#N)C(C)=O)NC2=O)cc1 (stereo not given),-0.6,-55,20,11,1,x
COc1ccc(S(=O)(=O)NCCSCc2cccc(C)c2)cc1Br,-0.4,-32,-2,2,12*,1
CN(C)c1nc(OCCNC(=O)COc2ccccc2Cl)nc(N(C)C)n1,-0.19,-22,x,7,-1,x
CCCOC(=O)c1ccc(Oc2c(-c3ccc(OCC)cc3O)n[nH]c2C)cc1,-0.77,-68,-12,13,15*,5
COc1cc(-c2nc(-c3cccc(C(F)(F)F)c3)no2)cc(OC)c1OC,-0.57,-48,-1,3,12*,1
N#Cc1ccc(CSc2nnc(-c3c[nH]c4ccccc34)n2-c2ccccc2)cc1,x,x,x,x,12*,2
CCCCn1c(NS(=O)(=O)c2ccc(C)cc2)c(S(=O)(=O)c2ccccc2)c2nc3ccccc3nc21,-1.2,-17,7,28,12*,12
Cc1ccc(NC(=O)Cn2nnc(-c3ccccc3-n3cnnn3)n2)c(C)c1,x,x,x,x,2,x
COc1cc(NC(=O)CSCc2cnn(-c3ccccc3)c2-n2cccc2)cc(OC)c1,-0.19,-52,-2,8,20*,2
CC(C)COc1ccc(/C=C2/Sc3ccccc3C2=O)cc1,-1.6,-60,1,4,21*,7
Cc1ccc(N2CCN(C(=O)c3cc(C(=O)c4ccccc4C)c[nH]3)CC2)c(C)c1,x,x,x,x,24*,2
Cc1cc(=O)n(C)c(=O)n1CC(=O)N1CCCCCC1,0.32,-31,-2,30,1,x
CCOC(=O)CSc1nc2sc(C)c(C)c2c(=O)[nH]1,-0.61,-16,-26,5,1,x
N#Cc1c(N)nc(SCc2ccccn2)c(C#N)c1-c1cccs1,-0.13,-51,-8,25,12*,4
CCCOC(=O)c1cc(NC(=O)/C=C/c2ccccc2)ccc1O,x,x,x,x,2,x
O=C(Cc1ccccc1)NNC(=S)Nc1ccccc1,x,x,x,x,1,x
CN(C)c1ccc(-c2nnn(CC(=O)NCc3ccc4c(c3)OCO4)n2)cc1,x,x,x,x,2,x
COc1ccc(NS(=O)(=O)c2ccc3oc(SCc4ccc(F)cc4)nc3c2)cc1,-0.72,-26,11,3,13*,3
O=C(c1ccc(Br)o1)N1CCN(c2ccc3nnc(-c4ccc(F)cc4)n3n2)CC1,-1,-15,-5,3,7,x
CCOC(=O)c1c(NC(=O)CSc2nnnn2-c2ccc(OC)cc2)sc(C)c1C,-1.3,42,-4,21,12*,2
CCOc1ccc(N(C)S(=O)(=O)c2ccc3[nH]cc(C(=O)NCCOC)c(=O)c3c2)cc1,x,x,x,x,14*,11
O=C(CCNC(=O)c1ccccc1Cl)Nc1nc(-c2ccccc2Cl)cs1,-1,-14,-2,8,3,x
CCCc1[nH][nH]c(=O)c1C(c1cccc(Cl)c1)C(C#N)C#N (stereo not given),-0.46,-58,17,19,2,x
